Screens: PubChem, several laboratories
Hck Nef HTS: human Hck-Nef kinase inhibition | P08631 | Recombinant Hck-YEEI plus Nef, Z-Lyte FRET kinase assay | inhibition, % at 20 µM | hit rate 0.68% among 220,000 | AID 463187;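 active = Hck-Nef kinase inhibition above about 50%, limit read from the data; inactive = inhibition below that limit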
Target sequence (P08631 whole entry, looked up): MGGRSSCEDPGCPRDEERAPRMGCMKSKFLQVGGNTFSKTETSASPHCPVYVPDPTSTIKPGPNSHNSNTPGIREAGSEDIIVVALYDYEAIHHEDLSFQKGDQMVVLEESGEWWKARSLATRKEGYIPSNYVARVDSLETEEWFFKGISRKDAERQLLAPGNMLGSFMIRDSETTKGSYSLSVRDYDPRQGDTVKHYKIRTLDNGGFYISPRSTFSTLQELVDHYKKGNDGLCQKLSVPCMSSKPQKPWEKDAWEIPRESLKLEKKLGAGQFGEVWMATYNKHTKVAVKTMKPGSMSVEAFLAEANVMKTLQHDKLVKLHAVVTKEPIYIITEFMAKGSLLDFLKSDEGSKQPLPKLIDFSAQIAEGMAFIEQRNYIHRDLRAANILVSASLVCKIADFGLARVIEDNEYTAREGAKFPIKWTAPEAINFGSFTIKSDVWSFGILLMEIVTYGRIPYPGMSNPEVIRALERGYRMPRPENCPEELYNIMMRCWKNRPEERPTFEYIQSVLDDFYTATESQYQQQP
Runt-SMMHC FRET: blocks binding of human RUNX1 Runt domain to CBFb-SMMHC; Q01196+Q13951; Cerulean-Runt/Venus-CBFb-SMMHC FRET ratio 530/480, 1 h; hit rate 0.74% among 220,000; inhibition, % at 20 µM;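 active = mean inhibition across duplicate retests at 20 µM reaching about 50%, limit read from the data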;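 note: inhibitors lower the FRET ratio by blocking Runt binding to CBFb-SMMHC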
Runt-CBFb FRET: Runt domain-CBFb interaction inhibition | hit rate 0.46% among 220,000 | Q01196+Q13951 | Cerulean-Runt/Venus-CBFb FRET ratio 530/480, 1 h | inhibition, % at 20 µM;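 active = inhibition over about 50% at 20 µM in the single-dose screen, limit read from the data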
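Reagent – Venus-CBFb binding partner, 100 nM · Assay system – Cerulean-tagged RUNX1 Runt domain (FRET donor) fusion protein · Input – 100 nM per protein · Incubation – two 1 h room-temperature incubations shielded from light · Measured by – FRET fluorescence · Medium – Tris buffer pH 7.5 with salts and BSA · Benchmarks – unlabeled CBFb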
RanGTP-Impb inh: disruptors of Ran-importin-beta complex formation – biochemical, FRET, CFP-Ran, YFP-importin-beta, homogeneous, primary screen. cell-free CFP-Ran/YFP-importin-beta FRET ratio. inhibition, % (test concentration not listed). hit rate 1.1% among 300,000. AID 2216;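 active = more than half of the replicate wells show a fall in the fluorescence ratio signal beyond about 16%, limit read from the data, passing the limit was not always enough; inconclusive = exactly half of the replicate wells pass the set limit; inactive = fewer than half of replicates pass the limit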
p97 inhibitor: human p97 ATPase inhibition; P55072; recombinant p97 ATPase, Kinase-Glo ATP luminescence, 3 h; inhibition, % at 8 µM; hit rate 0.42% among 220,000; AID 1481; in the data active = inhibition above about 15%
Tb hexokinase: blocks Trypanosoma brucei hexokinase 1 activity; recombinant TbHK1, G6PDH-coupled NADH A340; inhibition, % at 10 µM; hit rate 0.11% among 220,000; AID 1430;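 active = inhibition of 50% or more in the single-dose primary screen; inactive = inhibition below 50%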
Large screens that a line does not name were inactive. Shown are actives, neighbours in structure and some others; about 2.1% of the full set was active somewhere.

CC(C)N1CCc2c(sc(NC(=S)NC(=O)c3ccccc3)c2C#N)C1	Runt-SMMHC FRET 60, RanGTP-Impb inh 162
O=C(CN1C(=O)COc2ccc(S(=O)(=O)N3CCCCC3)cc21)NCc1ccccc1Cl	none (no result: Hck Nef HTS, Runt-SMMHC FRET, Runt-CBFb FRET, p97 inhibitor, Tb hexokinase)
O=C(O)c1ccc(N/N=C/c2ccc(-c3ccc(Cl)cc3Cl)o2)cc1	Runt-SMMHC FRET 81.2, Runt-CBFb FRET 79.8, RanGTP-Impb inh 88.1
CC(=O)Nc1ccc(-c2cc(NC(C)=O)n(-c3ccccc3)n2)cc1	none
Cc1cc(=O)oc2c3c4c(cc12)OCCN4CCC3	Hck Nef HTS 72.3, RanGTP-Impb inh 143.1 (not shown: Runt-SMMHC FRET)
CC(C)c1cc(=O)oc2c3c4c(cc12)CCCN4CCC3	Hck Nef HTS 52.0, RanGTP-Impb inh 29.0
Cc1ccc(-n2c3nc(=O)n(C)c(=O)c-3cc3ccccc32)cc1	Runt-SMMHC FRET 81, RanGTP-Impb inh 86
OC1CCCN(Cc2cn(Cc3ccccc3)nc2-c2cc3ccccc3o2)C1 (stereo unspecified)	none
CC1(C)CC(=O)C2=C(C1)OC(N)=C(C#N)[C@@H]2c1ccccc1[N+](=O)[O-]	Runt-CBFb FRET 94.1, RanGTP-Impb inh 49.0
COc1ccc(N2C3=C(C(=O)CC(C)(C)C3)C(c3cnn(C)c3)C3=C2CC(C)(C)CC3=O)cc1	Hck Nef HTS 55.4, Runt-SMMHC FRET 82.5, Runt-CBFb FRET 106.8, RanGTP-Impb inh 57.0
OCCCc1nc2n(n1)C(c1ccccc1Cl)C=C(c1cccs1)N2 (stereo unspecified)	Runt-SMMHC FRET 77.6, RanGTP-Impb inh 34.0
O=[N+]([O-])c1cccc(N=Cc2sc3ccccc3c2O)c1	Runt-SMMHC FRET 87.1
O=C(NCCc1nc2ccccc2[nH]1)/C(=C/c1ccco1)NC(=O)c1ccc(Br)cc1	none
COc1ccccc1C(=O)Nc1cc(Cl)ccc1O	p97 inhibitor 15
CC1=NOC(=O)/C1=C/c1ccc(-c2ccc(Cl)cc2)o1	none (no result: RanGTP-Impb inh)
O=c1oc2cc(O)ccc2c2c1CCCC2	Runt-SMMHC FRET 108.1
CNc1nc(-c2ccc(OC)cc2)c(-c2ccc(OC)cc2)s1	none
CCOC(=O)CCc1c(C)c2ccc(O)cc2oc1=O	Hck Nef HTS 90.1, Runt-SMMHC FRET 90.7
OCCNc1nc(-c2ccccc2)c2cc(Cl)ccc2n1	Runt-SMMHC FRET 90
Nc1nc2nc(-c3cccs3)cc(C(F)(F)F)n2n1	Hck Nef HTS 110.0, Runt-SMMHC FRET 91.1, Runt-CBFb FRET 66.0, RanGTP-Impb inh 62.3
Cc1ccc(NC(=O)CSc2nnc(-c3cccnc3)n2CCN2CCCCC2)cc1	none
Cc1ccccc1NC(=O)C1c2cccc[n+]2CC(=O)N1Cc1ccc2c(c1)OCO2 (stereo unspecified)	none
CN(C)/N=C/c1c(O)ccc2ccccc12	none
O=c1c2ccccc2[nH]c(=S)n1-c1cccc(S(=O)(=O)N2CCCC2)c1	none
CCOC(=O)c1[nH]c2ccc(Br)cc2c1NC(=O)CNC	none
CCOC(=O)N1CCC(NC(=O)CS(=O)Cc2nc(-c3ccccc3C)oc2C)CC1 (stereo unspecified)	RanGTP-Impb inh 164.0 (no result: Hck Nef HTS, Runt-SMMHC FRET, Runt-CBFb FRET, p97 inhibitor, Tb hexokinase)
COc1ccc(CN2CCC(n3nccc3NC(=O)C3CCCC3)CC2)cc1	none (no result: Hck Nef HTS, Runt-SMMHC FRET, Runt-CBFb FRET, p97 inhibitor, Tb hexokinase)
COC(=O)C1C(=O)NC(SC)=C(C#N)C1c1ccccc1F (stereo unspecified)	none
CC(=O)N1c2ccc(S(=O)(=O)N3CCC(C(=O)Nc4cccc(C)c4)CC3)cc2CC1C (stereo unspecified)	none (no result: Hck Nef HTS, Runt-SMMHC FRET, Runt-CBFb FRET, p97 inhibitor, Tb hexokinase)
COc1ccc(N2CCN(S(=O)(=O)CCNC(=O)c3cccs3)CC2)cc1	none (no result: Hck Nef HTS, Runt-SMMHC FRET, Runt-CBFb FRET, p97 inhibitor, Tb hexokinase)
CCc1nnc(NC(=O)c2cc(-c3ccccn3)nc3ccc(Br)cc23)s1	none (no result: Hck Nef HTS, Runt-SMMHC FRET, Runt-CBFb FRET, p97 inhibitor, Tb hexokinase)
N#Cc1c(CSCC(=O)O)cc(=O)n2c1[nH]c1ccccc12	none
CCC(=O)N1CCN(c2ccc(NC(=O)COc3ccc(CC)cc3)cc2)CC1	none (no result: Hck Nef HTS, Runt-SMMHC FRET, Runt-CBFb FRET, p97 inhibitor, Tb hexokinase)
NC(=O)c1c(NC(=O)Cc2ccccc2)sc2c1CCN(Cc1ccccc1)C2	RanGTP-Impb inh 134 (no result: Hck Nef HTS, Runt-SMMHC FRET, Runt-CBFb FRET, p97 inhibitor, Tb hexokinase)
CC(C(=O)Nc1ccccc1)N1C(=O)c2ccccc2C1=O (stereo unspecified)	none (no result: Runt-SMMHC FRET, Runt-CBFb FRET, RanGTP-Impb inh)
COc1cc(-c2cc(OC)c3c(C)oc(C)c3c(=O)c2)ccc1O	none
O=C1c2cccc3cccc(c23)C(=O)N1c1ccc2ncccc2c1	none (no result: RanGTP-Impb inh)
C[C@]12CCC3C(CC=C4C[C@@H](O)CC[C@@]43C)C1CCC2[C@]1(C)CCC(=O)O1 (stereo partly specified)	none
O=C(CSCc1ccccc1)NNC(=S)Nc1cccc(Cl)c1Cl	none
CCOC(=O)Cc1c(C)c2ccc(N(CC)CC)cc2oc1=O	Hck Nef HTS 106.6, RanGTP-Impb inh 130.5
Fc1ccc(NC(=S)N2CCN(c3cccc(C(F)(F)F)c3)CC2)cc1	RanGTP-Impb inh 27
COc1ccc(C(C)=O)cc1COc1ccccc1[N+](=O)[O-]	none
CNc1nc(-c2ccccc2)cc(C(F)(F)F)c1C#N	Hck Nef HTS 68
CCN(CC)CCN1C(=O)C(=O)/C(=C(/O)c2cccc(OC)c2)C1c1ccccn1 (stereo unspecified)	RanGTP-Impb inh 43
COc1cc2cc(C(=O)N3CCN(Cc4ccc5c(c4)OCO5)CC3)c(=O)oc2cc1OC	Runt-SMMHC FRET 55
CCCN1CCc2c(sc(NC(=S)NC(=O)c3ccccc3)c2C#N)C1	Runt-SMMHC FRET 93, RanGTP-Impb inh 159
CCN(CC)S(=O)(=O)c1cccc(C(=O)NC(Cc2c[nH]c3ccccc23)c2nnc3n2CCCCC3)c1 (stereo unspecified)	none
Cc1cc2ccccc2cc1CN1CCOCC1	none
CCN1CCc2c(sc(NC(=O)CN3C(=O)c4ccccc4C3=O)c2C(N)=O)C1	Runt-SMMHC FRET 102, Runt-CBFb FRET 62
Cc1[nH]c(C)c(S(=O)(=O)NCc2ccc(N(C)C)cc2)c1C(=O)N1CCCC1	none (no result: Hck Nef HTS, Runt-SMMHC FRET, Runt-CBFb FRET, p97 inhibitor, Tb hexokinase)
CC(C)N1CCc2c(sc(NC(=O)c3ccc(S(=O)(=O)N4CCOCC4)cc3)c2C#N)C1	RanGTP-Impb inh 43
CCOC(=O)c1cc2c(=O)n3ccccc3nc2n(C(C)C)c1=NC(=O)c1ccco1	Hck Nef HTS 105.8, Runt-SMMHC FRET 86.3
COc1cc2c(cc1OC)C1(CCCC1)C(N)=C2C#N	Hck Nef HTS 56 (not shown: RanGTP-Impb inh)
CC(=O)Nc1sc2c(c1C(N)=O)CCN(Cc1ccccc1)C2	Runt-SMMHC FRET 130, RanGTP-Impb inh 162
O=C(Nc1ccc(Cl)c(Cl)c1)Nc1nnc(-c2ccncc2)s1	Hck Nef HTS 56.3 (not shown: RanGTP-Impb inh)
Cc1ccc2nc(NCCO)nc(-c3ccccc3)c2c1	RanGTP-Impb inh 29
COc1ccc([N+](=O)[O-])c(S(=O)(=O)c2ccc(Cl)cc2)n1	none
Cc1ccc(N2CC(c3nc4ccccc4n3C)CC2=O)cc1 (stereo unspecified)	none
COc1ccc(OC)c(N(C(=O)c2ccco2)C(C(=O)NC2CCCC2)c2ccc(N3CCOCC3)cc2)c1 (stereo unspecified)	none (no result: Hck Nef HTS, Runt-SMMHC FRET, Runt-CBFb FRET, p97 inhibitor, Tb hexokinase)
Cc1ccc(NC(=O)c2ccc3nsnc3c2)c(Cl)c1	none (no result: Hck Nef HTS, Runt-SMMHC FRET, Runt-CBFb FRET, p97 inhibitor, Tb hexokinase)
N#C/C(=C(/O)c1ccc([N+](=O)[O-])o1)c1nc2ccccc2[nH]1	none
COC(=O)c1c(C)oc(C)c1S(=O)(=O)NC(C)(C)C	none
